Test results: ChEMBL document CHEMBL3758144, “Dihydroisocoumarin Derivatives from Marine-Derived Fungal Isolates and Their Anti-inflammatory Effects in Lipopolysaccharide-Induced BV2 Microglia” (J Nat Prod, 2015)
Activity calls are given as the source filed them. The rule behind the calls is not given here.

Key:
[1] = (§1) Antiinflammatory activity in LPS-induced […] BV2 cells assessed as reduction in NO production pretreated for 30 mins followed by LPS stimulation measured for 24 hrs by Greiss assay; assay type: functional, cell-based; details: BV-2
How it was run: (§2)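 BV2 microglia in DMEM with 10% heat-inactivated FBS, penicillin/streptomycin and 2 mM L-glutamine at 37 °C, 5% CO2. Pretreated 30 min with test agent (10−80 μM range), then LPS 1 μg/mL for 24 h. Nitrite in supernatant measured by Griess reagent, absorbance at 525 nm. IC50 from mean of three experiments ± SD.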

BV-2 [2] = assay: as §1; assay type: functional, cell-based; details: Mus musculus; how it was run: as §2
[3] = (§3) Antiinflammatory activity in LPS-induced […] BV2 cells assessed as reduction in PGE2 production pretreated for 30 mins followed by LPS stimulation measured for 24 hrs by ELISA; assay type: functional, cell-based; details: BV-2
How it was run: (§4)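 BV2 microglia cultured in 24-well plates and preincubated 30 min with test agent (10−80 μM range), then stimulated 24 h with LPS 1 μg/mL. Supernatant PGE2 quantified by ELISA kit. IC50 from mean of three experiments ± SD.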

BV-2 [4] = assay: as §3; assay type: functional, cell-based; details: Mus musculus; how it was run: as §4
BV-2 [5] = assay: Inhibition of LPS-induced COX2 expression in […] BV2 cells pretreated for 30 mins followed by LPS stimulation measured for 24 hrs by Western blot analysis; assay type: functional, cell-based; details: Mus musculus
How it was run: (§5)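 BV2 microglia pretreated 30 min with test agent at 20−80 μM, then LPS 1 μg/mL for 24 h. Lysates in 20 mM Tris-HCl pH 7.4 with protease inhibitors, protein by Lowry. SDS-PAGE, nitrocellulose transfer, milk block, ECL detection. Band densitometry normalized to β-actin.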

[6] = Cytotoxicity against […] BV2 cells at 10 to 80 uM by MTT assay; assay type: cell-based; details: bv-2, 80 µM
How it was run: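 MTT added to BV2 cell suspension (1 × 10^5 cells/mL), incubated 30 min. Formazan dissolved in acidic 2-propanol and read at 540 nm. Compounds tested at 10−80 μM.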

BV-2 [7] = assay: Inhibition of LPS-induced iNOS expression in […] BV2 cells pretreated for 30 mins followed by LPS stimulation measured for 24 hrs by Western blot analysis; assay type: functional, cell-based; details: Mus musculus; how it was run: as §5
BV-2 [8] = assay: Inhibition of ERK phosphorylation in […] BV2 cells at 20 to 80 uM pretreated for 30 mins followed by LPS stimulation for 30 mins by Western blot analysis; assay type: cell-based
How it was run: (§6)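 BV2 microglia pretreated 30 min with test agent (20−80 μM), then LPS 1 μg/mL for 30 min. Total and phosphorylated ERK, JNK and p38 detected by Western blot (SDS-PAGE, nitrocellulose, ECL).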

[9] = biological target: T1, Nuclear factor NF-kappa-B p105 subunit (Homo sapiens) (UniProt P19838); assay: Inhibition of LPS-induced p50 translocation from cytosol to nucleus in […] BV2 cells pretreated for 30 mins followed by LPS stimulation for 30 mins by Western blot analysis; assay type: cell-based; details: BV-2
T1 sequence (whole entry): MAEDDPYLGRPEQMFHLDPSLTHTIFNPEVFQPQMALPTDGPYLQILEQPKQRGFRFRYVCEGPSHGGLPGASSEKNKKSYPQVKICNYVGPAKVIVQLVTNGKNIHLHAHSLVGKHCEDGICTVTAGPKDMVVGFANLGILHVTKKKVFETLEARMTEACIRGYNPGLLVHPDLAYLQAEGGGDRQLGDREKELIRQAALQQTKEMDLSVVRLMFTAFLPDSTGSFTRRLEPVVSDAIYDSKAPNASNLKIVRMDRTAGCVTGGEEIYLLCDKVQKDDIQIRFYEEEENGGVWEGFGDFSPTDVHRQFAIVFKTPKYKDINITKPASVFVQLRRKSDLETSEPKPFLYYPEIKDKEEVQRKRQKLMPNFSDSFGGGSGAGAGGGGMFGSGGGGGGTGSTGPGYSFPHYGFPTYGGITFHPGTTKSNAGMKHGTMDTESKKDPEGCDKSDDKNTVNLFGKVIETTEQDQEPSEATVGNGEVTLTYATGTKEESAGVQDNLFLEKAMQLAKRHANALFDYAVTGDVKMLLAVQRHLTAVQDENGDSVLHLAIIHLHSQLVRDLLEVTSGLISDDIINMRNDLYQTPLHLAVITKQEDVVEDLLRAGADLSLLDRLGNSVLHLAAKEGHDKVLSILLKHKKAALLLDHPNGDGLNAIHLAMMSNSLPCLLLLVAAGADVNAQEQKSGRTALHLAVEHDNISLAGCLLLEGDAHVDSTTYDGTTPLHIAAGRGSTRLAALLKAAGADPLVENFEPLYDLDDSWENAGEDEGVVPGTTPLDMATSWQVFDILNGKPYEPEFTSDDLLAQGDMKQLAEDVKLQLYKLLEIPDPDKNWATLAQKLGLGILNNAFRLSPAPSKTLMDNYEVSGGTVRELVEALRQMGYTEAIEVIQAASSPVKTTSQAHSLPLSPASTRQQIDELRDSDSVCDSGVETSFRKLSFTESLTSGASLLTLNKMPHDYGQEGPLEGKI
How it was run: (§7)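 BV2 microglia pretreated 30 min with test agent (20, 40, 80 μM), then LPS for 30 min. Cytosolic and nuclear fractions prepared with NE-PER reagents. Western blot for IκB-α, phospho-IκB-α, p65 and p50. Densitometry normalized to β-actin (cytosol) or PCNA (nucleus). Mean of three experiments ± SD.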

[10] = biological target: Transcription factor p65 (Homo sapiens) (UniProt Q04206); assay: Inhibition of LPS-induced p65 translocation from cytosol to nucleus in […] BV2 cells pretreated for 30 mins followed by LPS stimulation for 30 mins by Western blot analysis; assay type: cell-based; details: BV-2; how it was run: as §7
p38 MAPK (Mus musculus) = assay: Inhibition of p38 phosphorylation in mouse BV2 cells pretreated for 30 mins followed by LPS stimulation for 30 mins by Western blot analysis; details: BV-2
[11] = Effect on JNK expression in […] BV2 cells at 20 to 80 uM pretreated for 30 mins followed by LPS stimulation for 30 mins by Western blot analysis; assay type: ADME, cell-based; details: bv-2, 0.5 h; how it was run: as §6
[12] = Effect on p38 expression in […] BV2 cells at 20 to 80 uM pretreated for 30 mins followed by LPS stimulation for 30 mins by Western blot analysis; assay type: ADME, cell-based; details: bv-2, 0.5 h; how it was run: as §6
[13] = Effect on ERK expression in […] BV2 cells at 20 to 80 uM pretreated for 30 mins followed by LPS stimulation for 30 mins by Western blot analysis; assay type: ADME, cell-based; details: bv-2, 0.5 h; how it was run: as §6
[14] = biological target: T2, NF-kappa-B inhibitor alpha (Homo sapiens) (UniProt P25963); assay: Inhibition of IkappaB-alpha degradation in LPS-induced […] BV2 cells pretreated for 30 mins followed by LPS stimulation for 30 mins by Western blot analysis; assay type: cell-based; details: BV-2; how it was run: as §7
T2 sequence (whole entry): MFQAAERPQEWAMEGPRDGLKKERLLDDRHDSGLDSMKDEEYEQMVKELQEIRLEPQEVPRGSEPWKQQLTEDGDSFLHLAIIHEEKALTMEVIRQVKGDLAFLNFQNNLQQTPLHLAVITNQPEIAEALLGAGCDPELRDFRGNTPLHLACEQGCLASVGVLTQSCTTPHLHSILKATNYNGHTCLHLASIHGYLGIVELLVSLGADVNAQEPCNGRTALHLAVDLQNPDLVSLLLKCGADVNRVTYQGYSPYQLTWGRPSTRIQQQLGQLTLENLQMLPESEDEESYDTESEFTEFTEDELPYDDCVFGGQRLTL

JNK (Mus musculus) = assay: Inhibition of JNK phosphorylation in mouse BV2 cells at 20 to 80 uM pretreated for 30 mins followed by LPS stimulation for 30 mins by Western blot analysis; details: BV-2
[15] = biological target: T2, NF-kappa-B inhibitor alpha (Homo sapiens); assay: Inhibition of IkappaB-alpha phosphorylation in LPS-induced […] BV2 cells pretreated for 30 mins followed by LPS stimulation for 30 mins by Western blot analysis; assay type: cell-based; details: BV-2; how it was run: as §7

Sequence of Transcription factor p65 (Homo sapiens) (Q04206 whole entry): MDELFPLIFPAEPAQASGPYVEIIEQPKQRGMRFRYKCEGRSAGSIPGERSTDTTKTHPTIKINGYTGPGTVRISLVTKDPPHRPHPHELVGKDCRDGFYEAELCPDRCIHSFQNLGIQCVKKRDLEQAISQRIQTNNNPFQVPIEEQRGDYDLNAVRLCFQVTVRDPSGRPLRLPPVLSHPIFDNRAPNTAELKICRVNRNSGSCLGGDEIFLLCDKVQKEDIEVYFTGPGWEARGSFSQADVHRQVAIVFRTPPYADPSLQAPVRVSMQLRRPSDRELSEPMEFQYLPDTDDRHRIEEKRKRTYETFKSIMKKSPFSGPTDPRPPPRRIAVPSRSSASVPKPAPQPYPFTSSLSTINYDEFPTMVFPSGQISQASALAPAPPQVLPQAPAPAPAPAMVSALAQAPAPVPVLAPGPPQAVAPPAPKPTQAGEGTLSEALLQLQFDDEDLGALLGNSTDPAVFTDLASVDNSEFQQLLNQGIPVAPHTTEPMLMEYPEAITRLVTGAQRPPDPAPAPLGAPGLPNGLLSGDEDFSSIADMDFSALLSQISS

| Structure (SMILES) | IC50 [1] [µM] | IC50 [3] [µM] | inhibition [9] | inhibition [10] | Activity (p38 MAPK (Mus musculus)) | inhibition [14] | inhibition (JNK (Mus musculus)) | inhibition [15] | Activity (BV-2 [2]) | Activity (BV-2 [4]) | inhibition (BV-2 [5]) | Activity [6] | inhibition (BV-2 [7]) | inhibition (BV-2 [8]) | Activity [11] | Activity [12] | Activity [13] |
| --- | --- | --- | --- | --- | --- | --- | --- | --- | --- | --- | --- | --- | --- | --- | --- | --- | --- |
| COc1cc(O)cc2c1C(=O)O[C@@H](C[C@H]1CCC[C@H](C)O1)C2 | 28 | 30 | – | – | – | – | – | – | Dose-dependent effect | Dose-dependent effect | Dose-dependent effect | Non-toxic | Dose-dependent effect | – | – | – | – |
| C[C@H]1CCC[C@H](C[C@H]2Cc3cc(O)cc(O[C@H]4O[C@H](CO)[C@@H](O)[C@H]4O)c3C(=O)O2)O1 | 33 | 34 | Dose-dependent effect | Dose-dependent effect | Dose-dependent effect | Dose-dependent effect | inactive | Dose-dependent effect | Dose-dependent effect | Dose-dependent effect | Dose-dependent effect | Non-toxic | Dose-dependent effect | inactive | Non-toxic | Non-toxic | Non-toxic |
| C[C@H]1C[C@@H](O)C[C@H](C[C@H]2Cc3cc(O)cc(O)c3C(=O)O2)O1 | 65 | 61 | – | – | – | – | – | – | Dose-dependent effect | Dose-dependent effect | Dose-dependent effect | Non-toxic | Dose-dependent effect | – | – | – | – |

Continued by falling IC50 [1], values first:

| IC50 [1] [µM] | IC50 [3] [µM] | inhibition [9] | inhibition [10] | Activity (p38 MAPK (Mus musculus)) | inhibition [14] | inhibition (JNK (Mus musculus)) | inhibition [15] | Structure (SMILES) | Activity (BV-2 [2]) | Activity (BV-2 [4]) | inhibition (BV-2 [5]) | Activity [6] | inhibition (BV-2 [7]) | inhibition (BV-2 [8]) | Activity [11] | Activity [12] | Activity [13] |
| --- | --- | --- | --- | --- | --- | --- | --- | --- | --- | --- | --- | --- | --- | --- | --- | --- | --- |
| 24 | 27 | – | – | – | – | – | – | C[C@H]1CCC[C@H](C[C@H]2Cc3cc(O)cc(O)c3C(=O)O2)O1 [CLADOSPORIN] | Dose-dependent effect | Dose-dependent effect | Dose-dependent effect | Non-toxic | Dose-dependent effect | – | – | – | – |
| 21 | 21 | – | – | – | – | – | – | COc1cc(O)c2c(c1)C[C@H](C[C@H]1CCC[C@H](C)O1)OC2=O | Dose-dependent effect | Dose-dependent effect | Dose-dependent effect | Non-toxic | Dose-dependent effect | – | – | – | – |
| 20 | 23 | – | – | – | – | – | – | C[C@@H]1O[C@@H](C[C@H]2Cc3cc(O)cc(O)c3C(=O)O2)CC[C@@H]1O | Dose-dependent effect | Dose-dependent effect | Dose-dependent effect | Non-toxic | Dose-dependent effect | – | – | – | – |
